Published values collected from several papers.
Compare with care: the assays were run in different laboratories.
Target: BDNF/NT-3 growth factors receptor (NTRK2, Homo sapiens, UniProt Q16620)

| Compound | test | conditions | endpoint | value |
| --- | --- | --- | --- | --- |
| COc1cc(Nc2ncc(F)c(Nc3ccc4c(n3)NC(=O)C(C)(C)O4)n2)cc(OC)c1OC | binding, competition with immobilised ligand | 10 µM | inhibition | 95% |
| Cn1cncc1[C@](O)(COc1ccc(C#N)cc1-c1ccc(OC(F)(F)F)cc1)c1ccc(C#N)cc1 | cell-free assay, competition with immobilised ligand | 1 µM | remaining binding | 92% |
| C#Cc1n[nH]c2c(-c3cn(C(C)c4ccccn4)c(=O)[nH]c3=O)cc(F)cc12 (centres unmarked) | enzyme activity, inhibitor | 1 µM | inhibition | 2.8% |
| COc1ncccc1-c1cnn2ccc(N3CCN(C(=O)OC(C)C)CC3)nc12 | binding, competition with immobilised ligand | 1 µM | remaining binding | 40% |
| Cc1nn(C)cc1-c1nc2c(N3CCN(Cc4ccc(Cl)cc4)CC3)c(Cl)cnc2[nH]1 | binding, competition with immobilised ligand | 1 µM | remaining binding | 44% |
| Nc1ncc(-c2nc(N3CCOCC3)nc(N3CCOCC3)n2)c(C(F)F)n1 | cell-free assay, competition with immobilised ligand | 10 µM | remaining binding | 74% |
| Cn1cc(-c2cc(F)cc(N3CCn4c(cc5c4CCCC5)C3=O)c2CO)cc(Nc2ccc(N3CCN(C4COC4)CC3)cn2)c1=O | enzyme activity, inhibitor | 0.1 µM | inhibition | 11% |
| O=c1[nH]c2ccccc2n1C1CCN(Cc2ccc(-c3[nH]c4cc5ncnc5cc4nc3-c3ccccc3)cc2)CC1 | cell-free assay | 0.5 µM | remaining signal | 99.4% |
| C#Cc1n[nH]c2c(-c3cn([C@@H](C)c4ccccc4)c(=O)[nH]c3=O)cc(F)cc12 | enzyme activity, inhibitor | 0.1 µM | inhibition | 6.2% |
| N#CC1(c2ccccn2)CCN(Cc2cc(C(=O)O)c(=O)n3ccccc23)CC1 | cell-free assay, competition with immobilised ligand | 1 µM | remaining binding | 84% |
| CC(C)(C)c1cc(C=C(C#N)C#N)cc(Br)c1O | enzyme activity, inhibitor | 0.5 µM | remaining activity | 90.9% |
